Data from ChEMBL document CHEMBL4340518, “Synthesis, structure-activity relationship and in vitro pharmacodynamics of A-ring modified caged xanthones in a preclinical model of inflammatory breast cancer” (Eur J Med Chem, 2019).
Active and inactive are the calls of the source. The calls are words filed in the database; no cut-off is given here.

What was measured:
[1] = system: Breast carcinoma cell; test: Cytotoxicity against patient derived inflammatory breast cancer cell spheroids assessed as increase in spheroid dissolution at 2.5 uM incubated for 24 hrs by bright field microscopic based Spheroids MARY-X assay; format: functional
Outline: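 MARY-X spheroids (40–100 μm) grown in MEM + 10% heat-inactivated FBS, penicillin/streptomycin, 37 °C, 5% CO2. Plated at 30–50 spheroids/well and exposed in replicates to 2.5 μM or DMSO vehicle for 24 h. Brightfield imaging scored deviation from the well-circumscribed spheroid edge, graded as no, low, moderate or complete response.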

[2] = system: Breast carcinoma cell; test: Induction of apoptosis in patient derived inflammatory breast cancer cell spheroids assessed as increase in loss of well-circumscribed spheroid edge at 2.5 uM incubated for 3 hrs by bright field microscopic analysis; format: functional, cell-based; settings: Homo sapiens
Outline: (§1)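 Spheroids were embedded in Matrigel plugs (Matrigel:spheroids in medium 2:1) on coverslips and set for 30 min at 37 °C. They were exposed to 2.5 μM or DMSO for 3 h, with brightfield checks of edge loss. Plugs were fixed in 4% PFA 30 min RT, permeabilized with 2% Triton X-100 15 min, and blocked with 3% goat serum 30 min. Staining used Alexa488 anti-Ki67 (1:10) and anti-cPARP (1:100), 4 °C 24 h, then Cy5 anti-rabbit (4 µg/ml), 4 °C 24 h, and DAPI mountant. ApoTome z-stack fluorescence imaging followed.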

[3] = system: Breast carcinoma cell; test: Antiproliferative activity against patient derived inflammatory breast cancer cell spheroids assessed as reduction in cell viability at 2.5 uM incubated for 3 hrs by ki-67 staining based fluorescence microscopic analysis; format: functional; settings: Homo sapiens; outline: as §1
[4] = system: Breast carcinoma cell; test: Cytotoxicity against patient derived inflammatory breast cancer cell spheroids assessed as increase in spheroid dissolution incubated for 24 hrs by bright field microscopic based Spheroids MARY-X assay; format: functional; settings: Homo sapiens
Outline: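 MARY-X spheroids (40–100 μm; MEM, 10% heat-inactivated FBS, antibiotics, 37 °C, 5% CO2) were seeded at 30–50/well. Treated in replicates for 24 h with nine concentrations, 0.25–2.25 μM in 0.25 μM steps made by serial dilution, or DMSO. ImageJ circularity from brightfield images gave dose-response curves, from which IC50 was fitted.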

[5] = system: Breast carcinoma cell; test: Induction of apoptosis in patient derived inflammatory breast cancer cell spheroids assessed as increase in pyknotic nuclei at 2.5 uM incubated for 3 hrs by DAPI staining based fluorescence microscopic analysis; format: functional; settings: Homo sapiens; outline: as §1
[6] = system: Breast carcinoma cell; test: Induction of apoptosis in patient derived inflammatory breast cancer cell spheroids assessed as localization of cleaved PARP at 2.5 uM incubated for 3 hrs by c-PARP staining based fluorescence microscopic analysis; format: functional; settings: Homo sapiens; outline: as §1
[7] = system: Breast carcinoma cell; test: Cytotoxicity against patient derived inflammatory breast cancer cell spheroids assessed as increase in spheroid dissolution incubated for 24 hrs by propidium iodide/Acridine orange staining based dual-fluorescence viability assay; format: functional; settings: Homo sapiens
[8] = system: Breast carcinoma cell; test: Potency index, ratio of IC50 for taxol to IC50 for test compound for cytotoxicity against patient derived inflammatory breast cancer cell spheroids assessed as increase in spheroid dissolution incubated for 24 hrs by propidium iodide/Acridine orange staining based dual-fluorescence viability assay; format: functional, Homo sapiens

Structure (SMILES)	Activity ([1]; Homo sapiens)	IC50 [4] [nM]	Activity [1] [%]	further results
CC(C)=CCC12OC(C)(C)C3CC(C=C4C(=O)C5=C(OC431)C(=O)C=CC5=O)C2=O (centres undefined)	inactive	–	–	–
CC(C)=CCC12OC(C)(C)C3CC(C=C4C(=O)c5c(F)cc(F)cc5OC431)C2=O (centres undefined)	–	1120	100	Activity [2]: Active; Activity [3]: Active; Activity [5]: Active; Activity [6]: Active
COCCOCCOCCOc1ccc2c(c1)OC13C(=CC4CC1C(C)(C)OC3(CC=C(C)C)C4=O)C2=O (centres undefined)	Active	–	–	–
COc1ccc(OC)c2c1OC13C(=CC4CC1C(C)(C)OC3(CC=C(C)C)C4=O)C2=O (centres undefined)	inactive	–	–	–
CC(C)=CCC12OC(C)(C)C3CC(C=C4C(=O)c5ccccc5OC431)C2=O (centres undefined)	–	630	100	–
COCCOCCOCCOc1cccc2c1C(=O)C1=CC3CC4C(C)(C)OC(CC=C(C)C)(C3=O)C14O2 (centres undefined)	Active	–	–	–
COCOc1cc(O)c2c(c1)OC13C(=CC4CC1C(C)(C)OC3(CC=C(C)C)C4=O)C2=O (centres undefined)	–	380	100	Activity [2]: Active; Activity [3]: Active; Activity [5]: Active; Activity [6]: Active
CC(C)=CCC12OC(C)(C)C3CC(C=C4C(=O)c5ccc(O)cc5OC431)C2=O (centres undefined)	inactive	–	–	–
COCCOCCOCCOc1cc(OCCOCCOCCOC)c2c(c1)OC13C(=CC4CC1C(C)(C)OC3(CC=C(C)C)C4=O)C2=O (centres undefined)	Active	–	–	–
CC(C)=CCC12OC(C)(C)C3CC(C=C4C(=O)c5c(O)cccc5OC431)C2=O (centres undefined)	–	510	100	Activity [2]: Active; Activity [3]: Active; Activity [5]: Active; IC50 [7]: 660 nM; Activity [6]: Active
COCCOCCOCCOc1cc(O)c2c(c1)OC13C(=CC4CC1C(C)(C)OC3(CC=C(C)C)C4=O)C2=O (centres undefined)	Active	–	–	–
CC(C)=CCC[C@]1(C)C=Cc2c(O)c3c(c(CC=C(C)C)c2O1)O[C@]12C(=C[C@@H]4C[C@H]1C(C)(C)O[C@@]2(C/C=C(/C)C(=O)O)C4=O)C3=O [GAMBOGIC ACID]	–	–	–	IC50 [7]: 420 nM; Ratio IC50 [8]: 20
CC(C)=CCC12OC(C)(C)C3CC4(Oc5cc(F)cc(F)c5C(=O)C4=CC31)C2=O (centres undefined)	–	890	100	–
CC(C)=CCC12OC(C)(C)C3CC(C=C4C(=O)c5c(O)cc(O)cc5OC431)C2=O (centres undefined)	inactive	–	–	–
CC(=O)O[C@H]1C(=O)[C@@]2(C)[C@H]([C@H](OC(=O)c3ccccc3)[C@]3(O)C[C@H](OC(=O)[C@H](O)[C@@H](NC(=O)c4ccccc4)c4ccccc4)C(C)=C1C3(C)C)[C@]1(OC(C)=O)CO[C@@H]1C[C@@H]2O [PACLITAXEL]	–	–	–	IC50 [7]: 7800 nM
